The text below walks through data of ChEMBL document CHEMBL2062526, “Tandem synthesis and in vitro antiplasmodial evaluation of new naphtho[2,1-d]thiazole derivatives” (Eur J Med Chem, 2012).

In general, IC50 refers to the concentration needed to halve the response being measured. A high value points to a need for much substance. For orientation: CC50 means the concentration that lowers cell viability or growth by half. The low end stands for greater toxicity to the cells, the high end for lower toxicity to the cells.

Some results are limits rather than exact numbers.

One data set concerns Plasmodium falciparum. Nature of the data set: Antiplasmodial activity against multidrug-resistant Plasmodium falciparum K1 ring stage after 72 hrs by […] Green fluorescence-based assay. The format is functional, organism-based. The following applies: K1, 72 h.
In turn, `Cc1nc2c(S(=O)(=O)c3ccccc3)c(N)c3ccccc3c2s1` came in with a half-maximal inhibitory concentration (IC50) of over 25 µM. Consider `COc1cc2cc(S(=O)(=O)c3ccc(Cl)cc3)c3nc(C)sc3c2cc1OC`, for which the IC50 is over 25 µM. For `COc1cc2cc(S(=O)(=O)c3ccccc3)c3nc(C)sc3c2cc1OC`, the IC50 turned out to be 2.7 µM.

For `Cc1nc2c(S(=O)(=O)c3ccccc3)cc3cc(F)ccc3c2s1`, the IC50 is over 25 µM.

On to `Cc1nc2c(S(=O)(=O)c3ccccc3)c(N)c3cc(F)ccc3c2s1`, for which the 50% inhibitory concentration (IC50) was over 25 µM. Take `Cc1nc2c(S(=O)(=O)c3ccccc3)cc3ccccc3c2s1`: the IC50 was over 25 µM. Same read-out and setting: the value for `Cc1ccc2cc(S(=O)(=O)c3ccccc3)c3nc(C)sc3c2c1` was 4.8 µM; that for `COc1cc2cc(S(=O)(=O)c3ccc(C)cc3)c3nc(C)sc3c2cc1OC` was over 25 µM. On the same count and under the same terms, next, `Cc1ccc(S(=O)(=O)c2cc3ccc(C)cc3c3sc(C)nc23)cc1`: over 25 µM.

Test system in another data set: not listed separately
Nature of the data set: Cytotoxicity against human HepG2 cells after 72 hrs by MTT assay. It counts as cell-based.
Details: not given
In outline: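 HepG2 cells seeded at 5×10^3/well in RPMI with 10% FBS, L-glutamine, penicillin/streptomycin, 37 °C under 6% CO₂/14% O₂/80% N₂. Compounds added after 24 h, 72 h exposure, duplicate wells. MTT (5 mg/mL stock) for 2 h, formazan dissolved in DMSO, A570 with 630 nm reference. Viability relative to untreated cells. CC50 from non-linear regression, mean of three independent experiments.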
For orientation: Formazan colour is commonly taken as a measure of viable cells.
In turn, `Cc1ccc(S(=O)(=O)c2c(N)c3ccccc3c3sc(C)nc23)cc1` registered a CC50 at 72 h of 0.2 µM. `Cc1nc2c(S(=O)(=O)c3ccccc3)c(N)c3ccccc3c2s1` yielded a CC50 at 72 h of over 500 µM. The same measure, in the same setting: next, `COc1cc2cc(S(=O)(=O)c3ccc(Cl)cc3)c3nc(C)sc3c2cc1OC`: over 31.2 µM. In turn, `COc1cc2cc(S(=O)(=O)c3ccccc3)c3nc(C)sc3c2cc1OC` showed a CC50 at 72 h of over 125 µM. For the compound `Cc1ccc(S(=O)(=O)c2cc3cc(F)ccc3c3sc(C)nc23)cc1`, the CC50 at 72 h came out at 3.1 µM. `Cc1ccc(S(=O)(=O)c2c(N)c3cc(F)ccc3c3sc(C)nc23)cc1` came in with a CC50 at 72 h of 0.2 µM. Take `Cc1nc2c(S(=O)(=O)c3ccccc3)cc3cc(F)ccc3c2s1`: it took 26 µM to reach half-maximal cytotoxicity (CC50 at 72 h). `Cc1nc2c(S(=O)(=O)c3ccccc3)c(N)c3cc(F)ccc3c2s1` had a CC50 at 72 h of over 500 µM. On the same count and under the same terms, next, `Cc1nc2c(S(=O)(=O)c3ccccc3)cc3ccccc3c2s1`: 11.3 µM; `Cc1ccc2cc(S(=O)(=O)c3ccccc3)c3nc(C)sc3c2c1`: over 125 µM; `Cc1nc2c(S(=O)(=O)c3ccc(Cl)cc3)c(N)c3ccccc3c2s1`: 1 µM. Compound `Cc1nc2c(S(=O)(=O)c3ccc(Cl)cc3)c(N)c3cc(F)ccc3c2s1` showed a CC50 at 72 h of 0.5 µM. As to `Cc1ccc(S(=O)(=O)c2cc3ccccc3c3sc(C)nc23)cc1`, half-maximal cytotoxicity (CC50 at 72 h) was put at 2.2 µM.

As to `Cc1nc2c(S(=O)(=O)c3ccc(Cl)cc3)cc3cc(F)ccc3c2s1`, the CC50 at 72 h came to 3.4 µM. Same read-out and setting: next, `Cc1nc2c(S(=O)(=O)c3ccc(Cl)cc3)cc3ccccc3c2s1`: 6 µM; `COc1cc2cc(S(=O)(=O)c3ccc(C)cc3)c3nc(C)sc3c2cc1OC`: over 125 µM. Compound `Cc1ccc(S(=O)(=O)c2cc3ccc(C)cc3c3sc(C)nc23)cc1` displayed a cytotoxic concentration (CC50) at 72 h of over 250 µM.

Test system in another data set: not listed separately
Nature of the data set: Selectivity index, ratio of CC50 for human HepG2 cells to IC50 for multidrug-resistant Plasmodium falciparum K1 ring stage.
Details: not given
It counts as functional. An outline of the steps:
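SI = CC50 (HepG2)/IC50 (K1). HepG2 MTT: 5×10^3 cells/well, 24 h preculture, compound 72 h, 37 °C; MTT 2 h, formazan in DMSO, A570 (ref 630 nm); duplicates, CC50 by non-linear regression, mean of three experiments. K1 IC50 by 72 h SYBR Green assay on sorbitol-synchronized rings.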
As for `COc1cc2cc(S(=O)(=O)c3ccccc3)c3nc(C)sc3c2cc1OC`, the “Ratio CC50/IC50” value is reported as over 45. As for `Cc1nc2c(S(=O)(=O)c3ccccc3)cc3cc(F)ccc3c2s1`, the “Ratio CC50/IC50” value is listed as under 1. For the compound `Cc1nc2c(S(=O)(=O)c3ccccc3)cc3ccccc3c2s1`, the “Ratio CC50/IC50” value is on record as under 0.5.

Turning to `Cc1ccc2cc(S(=O)(=O)c3ccccc3)c3nc(C)sc3c2c1`, the “Ratio CC50/IC50” value is over 26. The same measure, in the same setting: the value for `C[C@H]1c2cccc(O)c2C(=O)C2=C(O)[C@]3(O)C(=O)C(C(N)=O)=C(O)[C@@H](N(C)C)[C@@H]3[C@@H](O)[C@@H]21.O` [DOXYCYCLINE] was 4.
